Data taken from article PMC5743405 (International Journal of Oncology, 2017).
Entries after “also recorded” stand apart in the source; their conditions may differ.

Tests used:
EDG5 = experiment: PathHunter β-arrestin; format: cell-based; details: 6 μM
In short: (§1)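 Engineered cells express the receptor fused to one β-galactosidase fragment (ED) and β-arrestin fused to the complementing fragment (EA). Receptor activation recruits β-arrestin, which restores enzyme activity, and this is read by chemiluminescence (RLU). Agonist % activity is 100% × (test − vehicle)/(maximal control ligand − vehicle). Antagonist mode is challenged with an EC80 control agonist, and % inhibition is 100% × (1 − (test − vehicle)/(EC80 − vehicle)). Hits require >30% activity or >35% inhibition, plus a 3×SD RLU margin.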

TLR9 = experiment: western blot, JJ012 cells; format: cell-based, human; details: vs untreated control, overnight incubation
TLR6 = experiment: western blot, JJ012 cells; format: cell-based, human; details: vs untreated control, overnight incubation
AVPR1A = experiment: PathHunter β-arrestin; format: cell-based; details: antagonist mode, 6 μM
In short: (§2)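 β-Arrestin recruitment assay: the enzyme acceptor is fused to β-arrestin and the ED fragment to the GPCR. Recruitment restores β-galactosidase, read by chemiluminescence. % activity = 100% × (test − vehicle)/(max control ligand − vehicle). % inhibition = 100% × (1 − (test − vehicle)/(EC80 control − vehicle)). An agonist hit needs >30% activity and RLU > baseline + 3×SD. An antagonist hit needs >35% inhibition and RLU < EC80 RLU − 3×SD.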

HTR1B = experiment: PathHunter β-arrestin; format: cell-based; details: antagonist mode, 6 μM
In short: (§3)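 Vendor-run (DiscoveRx) PathHunter enzyme fragment complementation. β-Arrestin carries the EA fragment and the receptor carries ED; recruitment restores β-gal activity, read by chemiluminescence (RLU). Agonist % activity = vehicle-subtracted RLU relative to max control ligand (gpcrMAX) or to vehicle (orphanMAX). Antagonist % inhibition = 100% × (1 − vehicle-subtracted sample RLU / vehicle-subtracted EC80 agonist control RLU).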

CX3CR1 = experiment: PathHunter β-arrestin; format: cell-based; details: 6 μM
In short: as §1

CHRM2 = experiment: PathHunter β-arrestin; format: cell-based; details: 6 μM
In short: as §1

TBXA2R = experiment: PathHunter β-arrestin; format: cell-based; details: 6 μM
In short: (§4)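 β-Arrestin recruitment to GPCR read by β-galactosidase fragment complementation and chemiluminescence. Agonist: % = 100 × (test − vehicle)/(max control ligand − vehicle), hit at >30% and RLU > baseline + 3 SD. Antagonist, against EC80 agonist: % inhibition = 100 × (1 − (test − vehicle)/(EC80 − vehicle)), hit at >35% and RLU < EC80 − 3 SD.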

TLR1 = experiment: western blot, JJ012 cells; format: cell-based, human; details: vs untreated control, overnight incubation
In short: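 JJ012 cells seeded at 1×10^6 cells/ml in 6-well clusters and incubated overnight at 37°C, 5% CO2 with or without test compound. Lysed with protease inhibitor (1:100) and centrifuged at 15,000 × g, 4°C. Protein loaded at 20 μg/lane with reducing agent, run on polyacrylamide gel, transferred to PVDF, probed with rabbit anti-TLR primaries and HRP-linked secondaries.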

DRD1 = experiment: PathHunter β-arrestin; format: cell-based; details: antagonist mode, 6 μM
In short: as §1

TACR1 = experiment: PathHunter β-arrestin; format: cell-based; details: 6 μM
In short: as §4

CXCR4 = experiment: PathHunter β-arrestin; format: cell-based; details: 6 μM
In short: as §1

OPRK1 = experiment: PathHunter β-arrestin; format: cell-based; details: antagonist mode, 6 μM
In short: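 GPCR-ED fusion and β-arrestin-EA fusion; arrestin recruitment restores β-galactosidase, read by chemiluminescence. Antagonist mode uses EC80 agonist challenge. % inhibition = 100 × (1 − (test − vehicle RLU)/(EC80 control − vehicle RLU)). Hit requires >35% inhibition and mean RLU below EC80 RLU − 3 × EC80 SD.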

MUC5B = MUC5B ELISA, JJ012 cell lysates; format: cell-based; details: PRP-1 at 1 μg/ml; human JJ012 cell lysates
In short: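 Cells trypsinized at confluency and seeded in 6-well clusters at 1×10^6 cells/ml. Test compound added to experimental wells only, controls untreated. Overnight at 37°C, 5% CO2. Cells washed in ice-cold PBS with protease inhibitor, lysed in buffer with protease inhibitor (1:100), scraped and spun at 15,000 × g, 4°C. Protein measured in supernatant. MUC5B quantified with a commercial human MUC5B ELISA kit.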

C5L2 = experiment: PathHunter β-arrestin; format: cell-based; details: antagonist mode, 6 μM
In short: as §2

GPR120 = experiment: PathHunter β-arrestin; format: cell-based; details: 6 μM
In short: as §3

P2RY2 = experiment: PathHunter β-arrestin; format: cell-based; details: 6 μM
In short: as §4

MCHR1 = experiment: PathHunter β-arrestin; format: cell-based; details: 6 μM
In short: as §3

GPR103 = experiment: PathHunter β-arrestin; format: cell-based; details: 6 μM
In short: as §3

[1] = test system: tumor suppressor miRNAs and onco-miRNAs; details: JJ012 cell line; ref [7]; cited from earlier work
BDKRB2 = experiment: PathHunter β-arrestin; format: cell-based; details: antagonist mode, 6 μM
In short: as §2

SSTR1 = experiment: PathHunter β-arrestin; format: cell-based; details: agonist mode, 6 μM
TET1/2 and SOCS3 = details: human chondrosarcoma; ref previously reported ([8],[9]); cited from earlier work
EDG7 = experiment: PathHunter β-arrestin; format: cell-based; details: antagonist mode, 6 μM
In short: as §1

NPBWR2 = experiment: PathHunter β-arrestin; format: cell-based; details: 6 μM
In short: as §3

DRD5 = experiment: PathHunter β-arrestin; format: cell-based; details: 6 μM
In short: as §1

In the case of Proline rich polypeptide 1 [PRP-1], the “% Activity” value (EDG5; agonist mode) is reported as 1%, the “% Inhibition” value (EDG5; antagonist mode) is reported as −8% and the protein expression (TLR9) is reported as “no indication of PRP-1 effect”. The protein expression (TLR6) was “increased in dose-dependent manner”, the “% Inhibition” value (AVPR1A) was −1% and the “% Inhibition” value (HTR1B) was 4%. For the same substance, the “% Activity” value (CX3CR1; agonist mode) was 1%, the “% Inhibition” value (CX3CR1; antagonist mode) was 2% and the “% Activity” value (CHRM2; agonist mode) was 1%. The “% Inhibition” value (CHRM2; antagonist mode) was −6%, the “% Activity” value (TBXA2R; agonist mode) was 1% and the “% Inhibition” value (TBXA2R; antagonist mode) was −10%. For the same substance, the protein expression (TLR1) was “strong upregulation; also recorded: upregulated protein expression of TLR1 and TLR2 in dose-dependent manner”, the “% Inhibition” value (DRD1) was −5% and the “% Activity” value (TACR1; agonist mode) was 1%. The “% Inhibition” value (TACR1; antagonist mode) was −2%, the “% Activity” value (CXCR4; agonist mode) was 2% and the “% Inhibition” value (CXCR4; antagonist mode) was 2%. For the same substance, the “% Inhibition” value (OPRK1) was −12%, the “MUC5B presence in cell lysates” value (MUC5B) was 440 ng/mL and the “% Inhibition” value (C5L2) was −5%. The “% Activity” value (GPR120; agonist mode) was 1%, the “% Inhibition” value (GPR120; antagonist mode) was −6% and the “% Activity” value (P2RY2; agonist mode) was 2%. For the same substance, the “% Inhibition” value (P2RY2; antagonist mode) was −4%, the “% Activity” value (MCHR1; agonist mode) was 1% and the “% Inhibition” value (MCHR1; antagonist mode) was −4%. For the same substance, the “% Activity” value (GPR103; agonist mode) was 2%, the “% Inhibition” value (GPR103; antagonist mode) was 6% and the miRNA regulation [1] was “upregulate tumor suppressor miRNAs and downregulate onco-miRNAs”. The “% Inhibition” value (BDKRB2) was 5%, the “% Activity” value (SSTR1) was −3% and the “expression of TET1/2 and SOCS3” value (TET1/2 and SOCS3) was “significant upregulation”. The “% Inhibition” value (EDG7) was −3%, the “% Activity” value (NPBWR2; agonist mode) was 1% and the “% Inhibition” value (NPBWR2; antagonist mode) was −3%. For the same substance, the “% Activity” value (DRD5; agonist mode) was 1% and the “% Inhibition” value (DRD5; antagonist mode) was −8%.
